BaF3 parental: parental Ba/F3 viability inhibition as JAK2V617F counter-screen. CellTiter-Glo ATP luminescence. inhibition, % at 5.6 µM. actives 1.1% (n = 220,000). AID 1486;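 active means inhibition above a per-campaign cutoff, the mean inhibition of all tested compounds plus 3 SD, cut at about 27% in these data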;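 further: 0% = DMSO wells and 100% = JAK Inhibitor I control wells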
APP transl inh: APP translation inhibition | SH-SY5Y APP 5'UTR-luciferase reporter, luminescence | actives 0.82% (n = 190,000) | AID 1285 | inhibition, % at 2 µM;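 active means inhibition above a set limit, derived from the sample mean plus 3 SD, cut at about 45% in these data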
L major viab: Leishmania major promastigote growth inhibition; Leishmania major promastigotes, resazurin fluorescence viability; inhibition, % at 10 µM; actives 9% (n = 200,000); AID 1063; in the data active means inhibition above about 50%;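 further: promastigotes grown with compound for 44 hours at 28 °C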
b-catenin transl: modulators of beta-catenin nuclear translocation. HeLa beta-catenin nuclear translocation, immunofluorescence imaging. nuclear translocation activity, % at 5 µM. actives 0.3% (n = 190,000). AID 1665;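 active means nuclear translocation activity above 50% at 5 µM, with a well cell count of 50 or more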;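 further: per-cell ratio of nuclear to cytoplasmic median beta-catenin stain intensity; plate controls were DMSO negative control for no effect and GSK-3 inhibitor IX positive control for full effect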
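Technique: fluorescence imaging of beta-catenin antibody stain plus DAPI / Material: human HeLa cell line / Incubation: compound treatment 24 h, 37°C, 5% CO2 / Read-out basis: % activation of per-cell nuclear versus cytoplasmic median beta-catenin signal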
Ba/F3 V617F tox: lowers viability of Ba/F3 cells expressing EpoR and JAK2V617F; ATP luminescence; inhibition, % at 5.6 µM; actives 1.1% (n = 220,000); AID 1446;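 active means inhibition above the campaign mean plus 3 SD over all tested compounds, cut at about 24% in these data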;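 further: cytokine-independent growth of Ba/F3 cells driven by EpoR plus mutant JAK2; 0% = DMSO-treated cells and 100% = JAK inhibitor I control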
MT stabilize HCS: microtubule stabilizers in HeLa cells; HeLa tubulin immunostaining HCS, 24 h; share of cells brighter than vehicle mean+2SD; % tubulin-high responders, % at 10 µM; actives 0.83% (n = 200,000); AID 2205;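 active means plate Z-score above 3 for both tubulin-high and condensed-nucleus cell shares, with cell loss under 80%, at 10 µM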;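 further: anti alpha tubulin signal scored within the nucleus-defined area of each cell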
The depositor's hits bear a star. This is a sample that favours compounds with a hit; in the whole collection about 9.6% have one here.

Screening COc1ccccc1N(C)S(=O)(=O)c1ccc(C(=O)OC(C)C(=O)NCc2ccc3c(c2)OCO3)cc1 (centres undefined) returned BaF3 parental -2.1, APP transl inh -16.6, L major viab 97.6*, b-catenin transl -4.0, Ba/F3 V617F tox -2.1 and MT stabilize HCS 3.2.
`CCOc1ccc(C(=O)/C=C/c2ccc(OC)c(OC)c2)cc1` gave BaF3 parental 5.2, APP transl inh 0.7, L major viab 85.6*, b-catenin transl 0.3, Ba/F3 V617F tox -1.6 and MT stabilize HCS 4.6.
For O=C(O)CCN1c2ccccc2Sc2ccccc21 the results were BaF3 parental -2.9, b-catenin transl 2.3 and Ba/F3 V617F tox 1.0.
For C=C(C)COc1ccc(-c2[nH]ncc2Oc2cccc(OC)c2)c(O)c1 the results were BaF3 parental 2.0, APP transl inh 13.4, L major viab 74.0*, b-catenin transl 0.2, Ba/F3 V617F tox 1.7 and MT stabilize HCS 4.2.
Screening Nc1c(C(=O)NCc2ccc3c(c2)OCO3)c2nc3ccccc3nc2n1CCCN1CCOCC1 returned BaF3 parental 2.2, APP transl inh 4.7, L major viab 62.9*, b-catenin transl 11.4, Ba/F3 V617F tox 1.5 and MT stabilize HCS 5.3.
O=C(CSC1=NCCN1)NC(c1ccccc1)c1ccccc1 was read as BaF3 parental -5.0, APP transl inh -14.1, L major viab 93.6*, b-catenin transl 2.4, Ba/F3 V617F tox -2.9 and MT stabilize HCS 5.3.
`Cc1cc(/C=c2\sc3nc4ccccc4n3c2=O)c(C)n1-c1ccc(C(=O)O)cc1` gave BaF3 parental -0.2, APP transl inh -19.0, L major viab 8.3, b-catenin transl -4.4, Ba/F3 V617F tox 3.5 and MT stabilize HCS 3.9.
`COc1cc(CN2CCCC(C(=O)c3ccc4c5c(cccc35)CC4)C2)cc(OC)c1O` (centres undefined) gave BaF3 parental 7.2, APP transl inh 9.4, L major viab 99.0*, b-catenin transl -2.3, Ba/F3 V617F tox 2.6 and MT stabilize HCS 3.1.
Screening O=C(COC(=O)CC1CC2CCC1C2)Nc1cccc(S(=O)(=O)NC2=NCCCCC2)c1 (centres undefined) returned BaF3 parental 3.1, APP transl inh -6.4, L major viab 7.6, b-catenin transl -2.2, Ba/F3 V617F tox -1.2 and MT stabilize HCS 3.7.
O=c1c2c3c(sc2nc(N2CCNCC2)n1CCc1ccccc1)CCCCC3 was read as BaF3 parental 4.3, b-catenin transl 1.5 and Ba/F3 V617F tox -0.4.
For COC(=O)c1ccc(C)c(NS(=O)(=O)c2ccc(C)c([N+](=O)[O-])c2)c1 the results were BaF3 parental 1.1, APP transl inh -15.0, L major viab 11.5, b-catenin transl -2.9, Ba/F3 V617F tox 1.1 and MT stabilize HCS 2.6.
N=c1ccn(CC(=O)c2ccc(-c3ccccc3)cc2)cc1 was read as BaF3 parental 75.3*, APP transl inh 7.5, L major viab 99.0*, b-catenin transl 2.1, Ba/F3 V617F tox 98.1* and MT stabilize HCS 14.4.
`COc1ccc(Br)c(-c2nc(CS(=O)(=O)c3ccc(F)cc3)no2)c1` gave BaF3 parental 0.6, b-catenin transl -4.9 and Ba/F3 V617F tox -1.7.
O=C(Nc1ccccc1F)c1c[nH]c(=O)[nH]c1=O was read as BaF3 parental 0.5, b-catenin transl 3.1 and Ba/F3 V617F tox 3.9.
For COc1ccc(CCn2c(C)cc(C(=O)CCl)c2C)cc1OC the results were BaF3 parental 6.3, APP transl inh 0.5, L major viab 88.6*, b-catenin transl -0.3, Ba/F3 V617F tox 19.4 and MT stabilize HCS 7.4.
`Cc1ccc(Nc2nc(-c3c(C)nc4ncccn34)cs2)cc1` gave BaF3 parental 77.9*, APP transl inh 94.8*, L major viab 60.2*, Ba/F3 V617F tox 76.3* and MT stabilize HCS 16.8*.
COc1cc(/C=C/c2c([N+](=O)[O-])c(=O)n(C)c(=O)n2C)cc(OC)c1OC was read as BaF3 parental -0.2, APP transl inh -0.6, L major viab 79.3*, Ba/F3 V617F tox -5.3 and MT stabilize HCS 1.6.
`O=C(NC(=S)Nc1ccc(-c2nc3ncccc3o2)cc1)c1ccccc1F` gave BaF3 parental 6.5, APP transl inh 0.9, L major viab 4.2, b-catenin transl 2.3, Ba/F3 V617F tox 3.5 and MT stabilize HCS 2.3.
Screening CC(=O)c1cn(CC(=O)Nc2ccc(C)cc2C)c2ccccc12 returned BaF3 parental 38.8*, APP transl inh 13.5, L major viab -3.3, b-catenin transl -2.1, Ba/F3 V617F tox 25.2* and MT stabilize HCS 3.9.
O=C(Nc1ccccc1)c1cccc(S(=O)(=O)N2CCCCC2)c1 was read as BaF3 parental 1.3, APP transl inh -9.8, L major viab 19.5, b-catenin transl 4.2, Ba/F3 V617F tox 1.1 and MT stabilize HCS 5.4.
C=CCN(CC=C)CCOc1ccccc1 was read as BaF3 parental 7.2, APP transl inh 7.5, L major viab 54.2*, b-catenin transl -1.1, Ba/F3 V617F tox -1.8 and MT stabilize HCS 3.1.
Screening O=C(c1cnn(-c2ccccc2)c1-n1cccc1)N1CCN(C2CCCCC2)CC1 returned BaF3 parental -7.6, APP transl inh 6.8, L major viab 75.0*, b-catenin transl -2.5, Ba/F3 V617F tox 0.5 and MT stabilize HCS 2.0.
Screening COC(=O)c1cc(=O)n(CCc2ccccc2)c(=Nc2ccc(F)cc2)s1 returned BaF3 parental 0.6, APP transl inh -8.4, L major viab 90.3*, b-catenin transl -1.3, Ba/F3 V617F tox 5.8 and MT stabilize HCS 3.9.
Screening CN(C)C(=O)c1ccc(-c2cc(C(F)(F)F)n(C)n2)s1 returned BaF3 parental 1.6, b-catenin transl 0.1 and Ba/F3 V617F tox 1.7.
Cc1occc1C(=O)N1CCN(c2ncccn2)CC1 was read as BaF3 parental 92.1*, APP transl inh -21.0, L major viab -9.9, b-catenin transl -0.7, Ba/F3 V617F tox -0.7 and MT stabilize HCS 2.9.
For CCn1c(C)nc2cc(C(=O)NNC(=S)NC(=O)c3ccc(OC)cc3)ccc21 the results were BaF3 parental 13.4, APP transl inh -16.2, L major viab 94.3*, b-catenin transl 1.1, Ba/F3 V617F tox 5.5 and MT stabilize HCS 3.6.
COc1cc(CN2CCC(C(=O)NC3CCCC3)CC2)cc(Br)c1O was read as BaF3 parental -2.0, APP transl inh -2.1, L major viab 15.6, b-catenin transl -5.3, Ba/F3 V617F tox -3.2 and MT stabilize HCS 4.7.

From PubChem
